One test has as its target Mu-type opioid receptor (Mus musculus, UniProt P42866). Briefly: Binding affinity against Opioid receptor mu 1 using [3H][D-Ala2, MePhe4, Gly-ol5]-enkephalin as radioligand. A digest of the protocol:
(§1)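 Whole-brain (minus cerebellum) membranes from male CD-1 mice in 50 mM Tris-HCl pH 7.4, preincubated 45 min at 37 °C. μ labelled with 0.7 nM [3H]DAMGO, κ with 1.2 nM [3H]U69593 (PEI-presoaked filters); 50 min at 25 °C in triplicate; nonspecific with 10 μM naloxone. IC50 by nonlinear regression, Ki by Cheng–Prusoff; mean ± SEM, n=3 unless stated.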

For test [1], the target named is T1, Delta-type opioid receptor (Mus musculus, UniProt P32300). Briefly: Binding affinity against Opioid receptor delta 1 using [3H][D-Ala2, D-Leu5]-enkephalin as radioligand.
T1 sequence (P32300 whole entry): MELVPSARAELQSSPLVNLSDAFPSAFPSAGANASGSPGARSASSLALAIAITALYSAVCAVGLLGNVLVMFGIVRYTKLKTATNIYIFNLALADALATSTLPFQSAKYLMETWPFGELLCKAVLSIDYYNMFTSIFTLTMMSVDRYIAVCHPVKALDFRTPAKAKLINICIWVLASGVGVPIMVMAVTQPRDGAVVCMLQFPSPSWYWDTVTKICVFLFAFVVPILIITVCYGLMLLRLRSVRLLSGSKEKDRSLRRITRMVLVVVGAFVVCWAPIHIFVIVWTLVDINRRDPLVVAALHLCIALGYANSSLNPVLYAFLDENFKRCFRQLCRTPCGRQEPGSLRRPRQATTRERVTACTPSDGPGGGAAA
In test [2] the target is T1, Delta-type opioid receptor. Briefly: In vitro antagonist activity against Opioid receptor delta 1 in the presence of 30 nM naltrindole, in a mouse vas deferens assay. In kind it is functional, tissue-based.
Test [3] concerns the target T1, Delta-type opioid receptor. Briefly: In vitro agonist activity for Opioid receptor delta 1 was determined in a mouse vas deferens assay. The class given is functional, tissue-based.
For test [4], the system named is Mus musculus. Briefly: Antinociceptive activity in mouse abdominal constriction test after intracerebroventricular administration. The class given is functional, Abdomen. A digest of the protocol: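 Male Swiss mice (20-35 g); drug given icv by needle through the skull 1.5 mm right of bregma on the coronal suture (3.5 mm protrusion), 5 min before ip phenyl-p-benzoquinone (2 mg/kg, 10 mL/kg, at 37 °C).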

Test [5] addresses Kappa-type opioid receptor (Mus musculus, UniProt P33534). Briefly: Binding affinity against Opioid receptor kappa 1 using [3H]-U-69,593 as radioligand. A digest of the protocol: as §1
The species named for test [6] is Mus musculus. Briefly: Selectivity ratio of the affinity for kappa and delta opioid receptors (Ki kappa/Ki delta). A digest of the protocol:
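Ratios of Ki values: δ Ki from [3H]DADLE (1 nM) on NG108-15 membranes; μ Ki from [3H]DAMGO (0.7 nM) and κ Ki from [3H]U69593 (1.2 nM) on mouse brain membranes; all 25 °C competition assays with Ki derived by Cheng–Prusoff.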

Test [7] concerns the target T1, Delta-type opioid receptor. Briefly: Inv itro antagonist activity against Opioid receptor delta 1 in the presence of 30 nM naltrindole, in a mouse vas deferens assay. In kind it is functional, tissue-based. A digest of the protocol: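 Isolated vasa deferentia from CD-1 mice (25–35 g) held in Mg2+-free Krebs buffer, oxygenated with 95% O2/5% CO2, at 37 °C. Electrical field stimulation: 50 ms trains of 2 ms pulses at 50 Hz, 60–70 V maximal, trains at 0.1 Hz. Agonist concentration–response curves built cumulatively in the presence of 30 nM naltrindole.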

Kappa-type opioid receptor, sequence (P33534 whole entry): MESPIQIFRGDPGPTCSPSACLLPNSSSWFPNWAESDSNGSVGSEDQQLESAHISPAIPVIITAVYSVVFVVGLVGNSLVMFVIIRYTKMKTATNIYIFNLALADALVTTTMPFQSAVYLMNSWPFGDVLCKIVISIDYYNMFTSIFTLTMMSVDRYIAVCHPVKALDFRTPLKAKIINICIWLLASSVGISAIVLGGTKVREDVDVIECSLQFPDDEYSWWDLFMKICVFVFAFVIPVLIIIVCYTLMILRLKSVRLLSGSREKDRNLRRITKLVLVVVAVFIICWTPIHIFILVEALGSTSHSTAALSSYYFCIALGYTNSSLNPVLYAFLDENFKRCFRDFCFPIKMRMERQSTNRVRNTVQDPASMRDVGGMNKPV
Mu-type opioid receptor, sequence (P42866 whole entry): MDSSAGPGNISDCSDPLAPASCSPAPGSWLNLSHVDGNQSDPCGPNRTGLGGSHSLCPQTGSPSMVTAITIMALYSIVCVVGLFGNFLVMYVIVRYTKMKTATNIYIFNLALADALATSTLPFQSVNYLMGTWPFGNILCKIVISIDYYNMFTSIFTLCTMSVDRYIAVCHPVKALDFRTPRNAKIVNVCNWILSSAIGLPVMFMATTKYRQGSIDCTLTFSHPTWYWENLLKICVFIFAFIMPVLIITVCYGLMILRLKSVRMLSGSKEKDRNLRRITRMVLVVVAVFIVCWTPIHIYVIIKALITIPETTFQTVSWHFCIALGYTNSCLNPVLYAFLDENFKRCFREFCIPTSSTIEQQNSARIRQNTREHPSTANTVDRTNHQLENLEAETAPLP

For the compound `CCN1CC[C@]2(c3cccc(O)c3)Cc3[nH]c(C(=O)N(CC)CC)c(C)c3C[C@H]2C1` (racemic) [listing 1 of 2 here], the Ki at Mu-type opioid receptor stood at 407 nM; in test [1], 1.9 nM; in test [5], 1300 nM. For the same compound, the IC50 in test [2] is 330 nM; in test [3], 34 nM. Also, the ED50 in the test on Mus musculus [4] came to 1.6 ug mouse-1.

In the case of `CCN1CC[C@]2(c3cccc(O)c3)Cc3[nH]c4ccccc4c3C[C@H]2C1` (racemic) [listing 1 of 2 here], the Ki came to 2090 nM on Mu-type opioid receptor, 7.1 nM in test [1] and 334 nM in test [5].

For the compound `CCN(CC)C(=O)c1[nH]c2c(c1C)C[C@H]1CN(C)CC[C@]1(c1cccc(O)c1)C2` (racemic), the Ki was 93 nM on Mu-type opioid receptor, 2.1 nM in test [1] and 500 nM in test [5]. The Selectivity ratio in the test listed under Mus musculus [6] came to 240.

With `CCN(CC)C(=O)c1[nH]c2c(c1C)C[C@H]1CN(CC3CC3)CC[C@]1(c1cccc(O)c1)C2` (racemic), the Ki at Mu-type opioid receptor is 14.1 nM; in test [1] it was 1.7 nM; in test [5], 63.1 nM. In addition, the Selectivity ratio in the test filed under Mus musculus [6] turned out to be 37.

In the case of `CCN1CC[C@]2(c3cccc(O)c3)Cc3[nH]c(C(=O)N(CC)CC)c(C)c3C[C@H]2C1` (racemic) [listing 2 of 2 here], the Selectivity ratio in the test listed under Mus musculus [6] came out at 690.

As to `CCN1CC[C@]2(c3cccc(O)c3)Cc3[nH]c4ccccc4c3C[C@H]2C1` (racemic) [listing 2 of 2 here], in the test listed under Mus musculus [6], the Selectivity ratio worked out at 50.

Turning to `CCN1CC[C@]2(c3cccc(O)c3)Cc3[nH]c4ccccc4c3C[C@H]2C1` (stereo in doubt; (+)-3) [listing 1 of 2 here], the values for the Ki (at Mu-type opioid receptor; in test [1]; in test [5]) were 2620 nM, 2.2 nM and 771 nM, respectively.

`CCN1CC[C@]2(c3cccc(O)c3)Cc3[nH]c4ccccc4c3C[C@H]2C1` (stereo in doubt; (+)-3) [listing 2 of 2 here]: the Selectivity ratio in the test filed under Mus musculus [6] was 350.

Take `CCN1CC[C@]2(c3cccc(O)c3)Cc3[nH]c(C(=O)N(CC)CC)c(C)c3C[C@H]2C1` (stereo in doubt; (+)-5b) [listing 1 of 2 here]: the Ki at Mu-type opioid receptor is more than 5000 nM; in test [1], 3540 nM; in test [5], 6000 nM.

As to `CCN1CC[C@]2(c3cccc(O)c3)Cc3[nH]c(C(=O)N(CC)CC)c(C)c3C[C@H]2C1` (stereo in doubt; (+)-5b) [listing 2 of 2 here], the Selectivity ratio in the test filed under Mus musculus [6] stood at 2.

Regarding `CCN1CC[C@]2(c3cccc(O)c3)Cc3[nH]c4ccccc4c3C[C@H]2C1` (stereo in doubt; (-)-3) [listing 1 of 2 here], the values for the Ki (on Mu-type opioid receptor; in test [1]; in test [5]) were 1630 nM, 1970 nM and 167 nM, respectively.

As for `CCN1CC[C@]2(c3cccc(O)c3)Cc3[nH]c4ccccc4c3C[C@H]2C1` (stereo in doubt; (-)-3) [listing 2 of 2 here], the Selectivity ratio in the test listed under Mus musculus [6] amounted to 0.1.

Take `CCN1CC[C@]2(c3cccc(O)c3)Cc3[nH]c(C(=O)N(CC)CC)c(C)c3C[C@H]2C1` (stereo in doubt; (-)-5b) [listing 1 of 2 here]: the IC50 was determined as 462 nM in test [7] and 26 nM in test [3]. Besides, the results for the Ki (on Mu-type opioid receptor; in test [1]; in test [5]) were 129 nM, 0.9 nM and 1340 nM, respectively.

Turning to `CCN1CC[C@]2(c3cccc(O)c3)Cc3[nH]c(C(=O)N(CC)CC)c(C)c3C[C@H]2C1` (stereo in doubt; (-)-5b) [listing 2 of 2 here], in the test listed under Mus musculus [6], the Selectivity ratio came to 1480.

Turning to `Oc1ccc2c3c1O[C@H]1c4[nH]c5ccccc5c4C[C@@]4(O)[C@@H](C2)N(CC2CC2)CC[C@]314` [NALTRINDOLE], the Ki on Mu-type opioid receptor came to 15 nM; in test [1], 0.5 nM; in test [5], 9.5 nM. Further, in the test listed under Mus musculus [6], the Selectivity ratio stood at 20.

Consider `CN1CC[C@]23c4c5ccc(O)c4O[C@H]2c2[nH]c4ccccc4c2C[C@@]3(O)[C@H]1C5` [OXYMORPHINDOLE], for which the Ki on Mu-type opioid receptor is 661 nM; in test [1] it was 0.8 nM; in test [5], 77 nM. The Selectivity ratio in the test filed under Mus musculus [6] was 90.

For the compound `C=CCN1C[C@H](C)N([C@H](c2ccc(C(=O)N(CC)CC)cc2)c2cccc(OC)c2)C[C@H]1C` [SNC-80], the Ki on Mu-type opioid receptor is 1300 nM; in test [5], 1350 nM.

As a reminder, the Ki is the dissociation constant of the complex between target and ligand, obtained from inhibition or displacement. The low end stands for higher affinity, the high end for lower affinity. As a reminder, the IC50 is the midpoint of a concentration-inhibition curve.

For the origin of these results see ChEMBL document CHEMBL1130172, “Discovery of a novel class of substituted pyrrolooctahydroisoquinolines as potent and selective delta opioid agonists, based on an extension of the message-address concept” (J Med Chem, 1997).
